Laboratory results taken from ChEMBL document CHEMBL4138096, “Design, synthesis, molecular docking and cytotoxic evaluation of novel 2-furybenzimidazoles as VEGFR-2 inhibitors” (Eur J Med Chem, 2017).

Experiments:
MCF7 [1] = assay: Cytotoxicity against human MCF7 cells assessed as reduction in cell viability after 48 hrs by SRB assay; assay type: functional, cell-based; conditions: MCF7, 48 h
How it was run: (§1)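 Cells seeded and allowed to attach 24 h, then exposed to compound at […] for 48 h at 37 °C, 5% CO2. Fixed, stained with sulforhodamine B, bound dye released in Tris EDTA and read on ELISA reader. IC50 taken from survival curve (surviving fraction vs concentration); mean of four independent experiments.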

HepG2 = assay: Cytotoxicity against human HepG2 cells assessed as reduction in cell viability after 48 hrs by SRB assay; assay type: functional, cell-based; conditions: HepG2, 48 h; how it was run: as §1
MCF7 [2] = assay: Inhibition of VEGFR2 protein expression in human MCF7 cells at cytotoxic IC50 after 24 hrs by ELISA relative to untreated control; assay type: functional
How it was run: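 MCF-7 cells treated with compound in DMSO for 24 h at 37 °C, humidified 5% CO2. Cells were harvested and homogenised in saline. VEGFR-2 in homogenate was measured by double-antibody sandwich ELISA (monoclonal capture, biotinylated goat polyclonal detection, avidin-biotin-peroxidase, TMB, OD 451 nm). Levels (ng/ml) came from a standard curve as duplicate determinations, and % change was taken versus untreated cells.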

[3] = target: Vascular endothelial growth factor receptor 2 (Homo sapiens, UniProt P35968); assay: Inhibition of human VEGFR2 using TMB substrate by ELISA
Chain of Vascular endothelial growth factor receptor 2 (P35968 whole entry): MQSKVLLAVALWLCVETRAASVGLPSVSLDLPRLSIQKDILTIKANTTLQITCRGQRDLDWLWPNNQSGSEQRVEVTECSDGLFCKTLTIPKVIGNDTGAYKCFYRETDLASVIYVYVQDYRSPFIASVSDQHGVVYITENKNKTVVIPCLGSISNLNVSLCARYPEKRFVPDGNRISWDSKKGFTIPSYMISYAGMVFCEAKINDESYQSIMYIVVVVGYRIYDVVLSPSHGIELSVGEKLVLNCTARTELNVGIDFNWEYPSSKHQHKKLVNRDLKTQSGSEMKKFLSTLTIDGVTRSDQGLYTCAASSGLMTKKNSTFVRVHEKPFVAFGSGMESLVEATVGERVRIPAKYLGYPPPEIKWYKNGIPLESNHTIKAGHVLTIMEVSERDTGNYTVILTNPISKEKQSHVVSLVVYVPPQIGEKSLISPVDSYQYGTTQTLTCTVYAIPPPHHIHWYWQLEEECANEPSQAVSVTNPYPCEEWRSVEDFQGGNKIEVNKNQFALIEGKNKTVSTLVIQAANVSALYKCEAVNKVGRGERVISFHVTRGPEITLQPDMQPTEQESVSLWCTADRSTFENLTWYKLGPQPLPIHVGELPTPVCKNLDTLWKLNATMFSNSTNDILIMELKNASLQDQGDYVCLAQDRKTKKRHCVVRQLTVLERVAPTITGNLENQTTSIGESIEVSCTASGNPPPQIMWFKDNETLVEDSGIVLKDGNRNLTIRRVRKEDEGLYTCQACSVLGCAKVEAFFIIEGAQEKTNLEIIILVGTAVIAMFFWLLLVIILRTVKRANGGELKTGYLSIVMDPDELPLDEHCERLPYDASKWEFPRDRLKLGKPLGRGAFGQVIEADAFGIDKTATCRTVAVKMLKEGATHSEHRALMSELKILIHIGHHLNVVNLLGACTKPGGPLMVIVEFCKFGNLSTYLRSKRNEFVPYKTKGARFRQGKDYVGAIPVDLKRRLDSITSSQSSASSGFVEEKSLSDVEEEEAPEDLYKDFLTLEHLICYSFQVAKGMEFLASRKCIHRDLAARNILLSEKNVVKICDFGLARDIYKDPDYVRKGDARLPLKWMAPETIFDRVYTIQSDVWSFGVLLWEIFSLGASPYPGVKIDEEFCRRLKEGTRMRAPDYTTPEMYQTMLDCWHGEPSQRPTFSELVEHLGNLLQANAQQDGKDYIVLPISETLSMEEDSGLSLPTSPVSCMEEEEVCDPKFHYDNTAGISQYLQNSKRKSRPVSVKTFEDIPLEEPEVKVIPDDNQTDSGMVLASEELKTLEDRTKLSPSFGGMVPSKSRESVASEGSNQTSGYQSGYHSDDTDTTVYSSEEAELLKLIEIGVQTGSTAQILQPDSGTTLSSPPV

With `CCOC(=O)Cn1c(-c2ccco2)nc2ccccc21` the IC50 (MCF7 [1]) was 57.3 µM, the IC50 (HepG2) was over 185 µM and the “inhibition (INH)” value (MCF7 [2]) was 57%.
With `S=c1[nH]nc(Cn2c(-c3ccco3)nc3ccccc32)s1` the IC50 (MCF7 [1]) was 52.6 µM, the IC50 (HepG2) was 47.6 µM and the “inhibition (INH)” value (MCF7 [2]) was 14%.
`O=C(Cn1c(-c2ccco2)nc2ccccc21)N/N=C/c1ccccc1Cl` showed an IC50 (MCF7 [1]) of 26.1 µM, an IC50 (HepG2) of 25.9 µM and an IC50 [3] of 0.64 µM. For the same compound, the “inhibition (INH)” value (MCF7 [2]) was 94%.
`Cc1ccc(-c2nc3ccccc3n2CC(=O)N/N=C/c2ccccc2Cl)o1` was tested, and the IC50 (MCF7 [1]) was 21.2 µM, the IC50 (HepG2) was 22.6 µM and the IC50 [3] was 1.26 µM. For the same compound, the “inhibition (INH)” value (MCF7 [2]) was 96%.
With `Cc1ccc(-c2nc3ccccc3n2C(=O)C(=O)n2c(-c3ccc(C)o3)nc3ccccc32)o1` the IC50 (MCF7 [1]) was 65.6 µM, the IC50 (HepG2) was over 111 µM and the “inhibition (INH)” value (MCF7 [2]) was 17%.
`CCOC(=O)CSc1nnc(Cn2c(-c3ccco3)nc3ccccc32)s1` was tested, and the IC50 (MCF7 [1]) was 28.5 µM, the IC50 (HepG2) was 62.1 µM and the “inhibition (INH)” value (MCF7 [2]) was 92%.
With `O=C(O)Cn1c(-c2ccco2)nc2ccccc21` the IC50 (MCF7 [1]) was 63.1 µM, the IC50 (HepG2) was 149 µM and the “inhibition (INH)” value (MCF7 [2]) was 61%.
`c1ccc2[nH]c(-c3ccc(CN4CCOCC4)o3)nc2c1` was tested, and the IC50 (MCF7 [1]) was 55.5 µM, the IC50 (HepG2) was 128 µM and the “inhibition (INH)” value (MCF7 [2]) was 58%.
`NC(=O)/C(=C\c1ccccc1)n1c(-c2ccco2)nc2ccccc21` was tested, and the IC50 (MCF7 [1]) was 38.6 µM, the IC50 (HepG2) was 63 µM and the “inhibition (INH)” value (MCF7 [2]) was 80%.
`Cc1ccc(-c2nc3ccccc3n2C(=O)n2c(-c3ccc(C)o3)nc3ccccc32)o1` was tested, and the IC50 (MCF7 [1]) was 58.3 µM, the IC50 (HepG2) was over 118 µM and the “inhibition (INH)” value (MCF7 [2]) was 9%.
In the case of `CNC(=O)c1cc(Oc2ccc(NC(=O)Nc3ccc(Cl)c(C(F)(F)F)c3)cc2)ccn1` [SORAFENIB], the IC50 (MCF7 [1]) is reported as 4.33 µg/mL and the “inhibition (INH)” value (MCF7 [2]) is reported as 95.75%.
With `NNC(=O)Cn1c(-c2ccco2)nc2ccccc21` the IC50 (HepG2) was over 195 µM and the “inhibition (INH)” value (MCF7 [2]) was 19%.
For `O=C(CCl)n1c(-c2ccco2)nc2ccccc21`, the IC50 (MCF7 [1]) was 60.9 µM, the IC50 (HepG2) was 60.9 µM and the “inhibition (INH)” value (MCF7 [2]) was 40%.
With `CC/C(=C(\c1ccccc1)c1ccc(OCCN(C)C)cc1)c1ccccc1` [TAMOXIFEN] the “inhibition (INH)” value (MCF7 [2]) was 98%.
For `CCOC(=O)Cn1c(-c2ccc(C)o2)nc2ccccc21`, the IC50 (MCF7 [1]) was 63.5 µM, the IC50 (HepG2) was over 176 µM and the “inhibition (INH)” value (MCF7 [2]) was 25%.
For `N=C1N=C(n2c(-c3ccco3)nc3ccccc32)CN1`, the IC50 (MCF7 [1]) was 93 µM, the IC50 (HepG2) was 63.5 µM and the “inhibition (INH)” value (MCF7 [2]) was 22%.
For `SC1=NNCC(n2c(-c3ccco3)nc3ccccc32)=N1`, the IC50 (MCF7 [1]) was 60.5 µM, the IC50 (HepG2) was 62.1 µM and the “inhibition (INH)” value (MCF7 [2]) was 40%.
Work on `Cc1ccc(-c2nc3ccccc3n2Cc2nnco2)o1` yielded an IC50 (MCF7 [1]) of over 177 µM and an IC50 (HepG2) of 132 µM.
`NC(=O)/C(=C\c1ccccc1Cl)n1c(-c2ccco2)nc2ccccc21` was tested, and the IC50 (MCF7 [1]) was 40 µM, the IC50 (HepG2) was 44.8 µM and the “inhibition (INH)” value (MCF7 [2]) was 57%.
With `COC(=O)Cn1c(-c2ccc(C)o2)nc2ccccc21` the IC50 (MCF7 [1]) was 87 µM, the IC50 (HepG2) was over 185 µM and the “inhibition (INH)” value (MCF7 [2]) was 38%.
With `Cc1ccc(-c2nc3ccccc3n2CC(=O)NN)o1` the IC50 (MCF7 [1]) was 68.3 µM, the IC50 (HepG2) was over 185 µM and the “inhibition (INH)” value (MCF7 [2]) was 24%.
With `O=C1CS/C(=C/n2c(-c3ccco3)nc3ccccc32)N1` the IC50 (MCF7 [1]) was 29.1 µM, the IC50 (HepG2) was 31.1 µM and the “inhibition (INH)” value (MCF7 [2]) was 86%.
For `NC(=O)Cn1c(-c2ccco2)nc2ccccc21`, the IC50 (MCF7 [1]) was 118 µM, the IC50 (HepG2) was 157 µM and the “inhibition (INH)” value (MCF7 [2]) was 13%.
With `Cc1ccc(-c2nc3ccccc3n2CC(=O)O)o1` the IC50 (MCF7 [1]) was 139 µM, the IC50 (HepG2) was over 195 µM and the “inhibition (INH)” value (MCF7 [2]) was 20%.
Compound `NNC(=O)CSc1nnc(Cn2c(-c3ccco3)nc3ccccc32)s1` has an IC50 (MCF7 [1]) of 21.4 µM, an IC50 (HepG2) of 26.9 µM and an IC50 [3] of 1.41 µM. The “inhibition (INH)” value (MCF7 [2]) was 96%.
In the case of `N#C/C(=C1/SCC(=O)N1c1ccccc1)n1c(-c2ccco2)nc2ccccc21`, the IC50 (MCF7 [1]) is reported as 55.9 µM, the IC50 (HepG2) is reported as 39.6 µM and the “inhibition (INH)” value (MCF7 [2]) is reported as 55%.
`Cc1ccc(-c2nc3ccccc3[nH]2)o1` was tested, and the IC50 (MCF7 [1]) was 55.6 µM and the “inhibition (INH)” value (MCF7 [2]) was 39%.
For `c1coc(-c2nc3ccccc3[nH]2)c1` [FUBERIDAZOLE], the IC50 (MCF7 [1]) was 106 µM, the IC50 (HepG2) was 103 µM and the “inhibition (INH)” value (MCF7 [2]) was 43%.
For `COC(=O)Cn1c(-c2ccco2)nc2ccccc21`, the IC50 (MCF7 [1]) was 80.6 µM, the IC50 (HepG2) was 67.3 µM and the “inhibition (INH)” value (MCF7 [2]) was 61%.
In the case of `N#CCn1c(-c2ccco2)nc2ccccc21`, the IC50 (MCF7 [1]) is reported as 88.1 µM, the IC50 (HepG2) is reported as 88.1 µM and the “inhibition (INH)” value (MCF7 [2]) is reported as 39%.
In the case of `N=C(Cn1c(-c2ccco2)nc2ccccc21)NN`, the IC50 (MCF7 [1]) is reported as 53.1 µM, the IC50 (HepG2) is reported as 74.5 µM and the “inhibition (INH)” value (MCF7 [2]) is reported as 27%.
Work on `ClC(Cl)(Cl)c1nnc(Cn2c(-c3ccco3)nc3ccccc32)o1` yielded an IC50 (MCF7 [1]) of over 131 µM and an IC50 (HepG2) of 85.6 µM.
